Experiments:
Salmonella typhimurium [1] = assay: compound was tested for mutagenicity against Salmonella tester strain TA 1535 with out hamster S9 mix (3 mg/plate) in cells at dose of 500 ug
Salmonella typhimurium [2] = assay: compound was tested for mutagenicity against Salmonella tester strain TA 1535 with hamster S9 mix (3 mg/plate) in cells at dose of 500 ug
Cricetinae gen. sp. = assay: (§1) compound was tested for mutagenicity against Salmonella tester strain TA 1535 with out hamster S9 mix (3 mg/plate) in cells at dose of 50 ug; assay type: functional
Outline: (§2)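 Plate incorporation assay in S. typhimurium TA 1535 without S9 activation. Compound in Me2SO, 1–1000 µg/plate, duplicate plates, mean revertants/plate; incubated 37 °C for 48 h, colonies hand-counted. Positive if two consecutive doses gave revertants more than twice the concurrent control mean.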

[3] = Concentration in nmol/plate to induce 50 revertants/plate.; assay type: ADME
Outline: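 Ames plate incorporation, S. typhimurium TA 1535, Aroclor-induced male hamster liver S9; duplicate plates, 10-point range 1–1000 µg/plate; 37 °C, 48 h; revertants counted by hand tally. Potency index: concentration (nmol/plate) inducing 50 revertants/plate, taken from linear portion of dose–response curve.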

Salmonella typhimurium [4] = assay: Mutagenicity against Salmonella tester strain TA 1535 without hamster S9 mix (3 mg/plate) in cells.; assay type: functional, Salmonella enterica subsp. enterica serovar Typhimurium
Salmonella typhimurium [5] = assay: compound was tested for mutagenicity against Salmonella tester strain TA 1535 with hamster S9 mix (3 mg/plate) in cells at dose of 2.5 ug; assay type: functional, Salmonella enterica subsp. enterica serovar Typhimurium
Outline: as §2, with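 “with Aroclor-induced male hamster liver” for “without”, “(3 mg/plate).” for “activation.”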

Salmonella typhimurium [6] = assay: compound was tested for mutagenicity against Salmonella tester strain TA 1535 with hamster S9 mix (3 mg/plate) in cells at dose of 100 ug; assay type: functional, Salmonella enterica subsp. enterica serovar Typhimurium
Outline: as §2, with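 “with Aroclor-induced male hamster liver” for “without”, “(3 mg/plate).” for “activation.”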

Salmonella typhimurium [7] = assay: compound was tested for mutagenicity against Salmonella tester strain TA 1535 with out hamster S9 mix (3 mg/plate) in cells at dose of 5 ug; assay type: functional, Salmonella enterica subsp. enterica serovar Typhimurium
Outline: as §2

Salmonella typhimurium [8] = assay: compound was tested for mutagenicity against Salmonella tester strain TA 1535 with hamster S9 mix (3 mg/plate) in cells at dose of 5 ug; assay type: functional, Salmonella enterica subsp. enterica serovar Typhimurium
Outline: as §2, with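 “with Aroclor-induced male hamster liver” for “without”, “(3 mg/plate).” for “activation.”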

Salmonella typhimurium [9] = assay: compound was tested for mutagenicity against Salmonella tester strain TA 1535 with out hamster S9 mix (3 mg/plate) in cells at dose of 500 ug; assay type: functional, Salmonella enterica subsp. enterica serovar Typhimurium
Outline: as §2

Salmonella typhimurium [10] = assay: compound was tested for mutagenicity against Salmonella tester strain TA 1535 with hamster S9 mix (3 mg/plate) in cells at dose of 1000 ug; assay type: functional, Salmonella enterica subsp. enterica serovar Typhimurium
Outline: as §2, with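 “with Aroclor-induced male hamster liver” for “without”, “(3 mg/plate).” for “activation.”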

Salmonella typhimurium [11] = assay: compound was tested for mutagenicity against Salmonella tester strain TA 1535 with hamster S9 mix (3 mg/plate) in cells at dose of 10 ug; assay type: functional, Salmonella enterica subsp. enterica serovar Typhimurium
Outline: as §2, with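 “with Aroclor-induced male hamster liver” for “without”, “(3 mg/plate).” for “activation.”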

Salmonella typhimurium [12] = assay: compound was tested for mutagenicity against Salmonella tester strain TA 1535 with hamster S9 mix (3 mg/plate) in cells. Activity expressed as no. of cells; assay type: functional, Salmonella enterica subsp. enterica serovar Typhimurium
Outline: as §2, with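 “with Aroclor-induced male hamster liver” for “without”, “(3 mg/plate).” for “activation.”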

Salmonella typhimurium [13] = assay: compound was tested for mutagenicity against Salmonella tester strain TA 1535 with out hamster S9 mix (3 mg/plate) in cells at dose of 1 ug; assay type: functional, Salmonella enterica subsp. enterica serovar Typhimurium
Outline: as §2

Salmonella typhimurium [14] = assay: compound was tested for mutagenicity against Salmonella tester strain TA 1535 with hamster S9 mix (3 mg/plate) in cells at dose of 250 ug; assay type: functional, Salmonella enterica subsp. enterica serovar Typhimurium
Outline: as §2, with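 “with Aroclor-induced male hamster liver” for “without”, “(3 mg/plate).” for “activation.”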

Salmonella typhimurium [15] = assay: compound was tested for mutagenicity against Salmonella tester strain TA 1535 with hamster S9 mix (3 mg/plate) in cells at dose of 1 ug; assay type: functional, Salmonella enterica subsp. enterica serovar Typhimurium
Outline: as §2, with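 “with Aroclor-induced male hamster liver” for “without”, “(3 mg/plate).” for “activation.”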

Salmonella typhimurium [16] = assay: compound was tested for mutagenicity against Salmonella tester strain TA 1535 with out hamster S9 mix (3 mg/plate) in cells at dose of 250 ug; assay type: functional, Salmonella enterica subsp. enterica serovar Typhimurium
Outline: as §2

Salmonella typhimurium [17] = assay: compound was tested for mutagenicity against Salmonella tester strain TA 1535 with out hamster S9 mix (3 mg/plate) in cells at dose of 100 ug; assay type: functional, Salmonella enterica subsp. enterica serovar Typhimurium
Outline: as §2

Salmonella typhimurium [18] = assay: compound was tested for mutagenicity against Salmonella tester strain TA 1535 with out hamster S9 mix (3 mg/plate) in cells at dose of 2.5 ug; assay type: functional, Salmonella enterica subsp. enterica serovar Typhimurium
Outline: as §2

Salmonella typhimurium [19] = assay: compound was tested for mutagenicity against Salmonella tester strain TA 1535 with hamster S9 mix (3 mg/plate) in cells.; assay type: functional, Salmonella enterica subsp. enterica serovar Typhimurium
Outline: as §2, with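 “with Aroclor-induced male hamster liver” for “without”, “(3 mg/plate).” for “activation.”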

Salmonella typhimurium [20] = assay: compound was tested for mutagenicity against Salmonella tester strain TA 1535 with out hamster S9 mix (3 mg/plate) in cells.; assay type: functional, Salmonella enterica subsp. enterica serovar Typhimurium
Outline: as §2

Salmonella typhimurium [21] = assay: compound was tested for mutagenicity against Salmonella tester strain TA 1535 with out hamster S9 mix (3 mg/plate) in cells at dose of 25 ug; assay type: functional, Salmonella enterica subsp. enterica serovar Typhimurium
Outline: as §2

Salmonella typhimurium [22] = assay: compound was tested for mutagenicity against Salmonella tester strain TA 1535 with hamster S9 mix (3 mg/plate) in cells at dose of 500 ug; assay type: functional, Salmonella enterica subsp. enterica serovar Typhimurium
Outline: as §2, with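 “with Aroclor-induced male hamster liver” for “without”, “(3 mg/plate).” for “activation.”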

Salmonella typhimurium [23] = assay: as §1; assay type: functional, Salmonella enterica subsp. enterica serovar Typhimurium
Outline: as §2

Salmonella typhimurium [24] = assay: compound was tested for mutagenicity against Salmonella tester strain TA 1535 with hamster S9 mix (3 mg/plate) in cells at dose of 25 ug; assay type: functional, Salmonella enterica subsp. enterica serovar Typhimurium
Outline: as §2, with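 “with Aroclor-induced male hamster liver” for “without”, “(3 mg/plate).” for “activation.”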

Salmonella typhimurium [25] = assay: compound was tested for mutagenicity against Salmonella tester strain TA 1535 with out hamster S9 mix (3 mg/plate) in cells at dose of 1000 ug; assay type: functional, Salmonella enterica subsp. enterica serovar Typhimurium
Outline: as §2

Salmonella typhimurium [26] = assay: compound was tested for mutagenicity against Salmonella tester strain TA 1535 with out hamster S9 mix (3 mg/plate) in cells at dose of 10 ug; assay type: functional, Salmonella enterica subsp. enterica serovar Typhimurium
Outline: as §2

Salmonella typhimurium [27] = assay: compound was tested for mutagenicity against Salmonella tester strain TA 1535 with hamster S9 mix (3 mg/plate) in cells at dose of 50 ug; assay type: functional, Salmonella enterica subsp. enterica serovar Typhimurium
Outline: as §2, with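 “with Aroclor-induced male hamster liver” for “without”, “(3 mg/plate).” for “activation.”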

With `CN(Cc1ccccc1)N=O` the “No. of revertants per plate” value (Salmonella typhimurium [1]) was 17, the “No. of revertants per plate” value (Salmonella typhimurium [2]) was 60 and the “No. of revertants per plate” value (Cricetinae gen. sp.) was 14. For the same compound, the “Log 1/C” value [3] was -3.416 and the Activity (Salmonella typhimurium [4]) was 19.
In the case of `Cc1cccc(CN(C)N=O)c1`, the “No. of revertants per plate” value (Salmonella typhimurium [1]) is reported as 14, the “No. of revertants per plate” value (Salmonella typhimurium [2]) is reported as 106 and the “Log 1/C” value [3] is reported as -3.039. It also gave an Activity (Salmonella typhimurium [4]) of 16.
With `COc1cccc(CN(C)N=O)c1` the “No. of revertants per plate” value (Salmonella typhimurium [1]) was 18, the “No. of revertants per plate” value (Salmonella typhimurium [2]) was 145 and the Log [3] was -1.886 (degrees C)-1. The Activity (Salmonella typhimurium [4]) was 25.
Work on `COC(=O)c1ccc(CN(C)N=O)cc1` yielded a No. of revertants per plate (Salmonella typhimurium [1]) of 15, a No. of revertants per plate (Salmonella typhimurium [2]) of 18 and an Activity (Salmonella typhimurium [4]) of 14.
With `CN(Cc1cccc(C(F)(F)F)c1)N=O` the “No. of revertants per plate” value (Salmonella typhimurium [1]) was 18, the “No. of revertants per plate” value (Salmonella typhimurium [2]) was 127 and the “Log 1/C” value [3] was -1.961. For the same compound, the Activity (Salmonella typhimurium [4]) was 21.
In the case of `CN(Cc1ccc(Br)cc1)N=O`, the “No. of revertants per plate” value (Salmonella typhimurium [5]) is reported as 12, the “No. of revertants per plate” value (Salmonella typhimurium [6]) is reported as 64 and the “No. of revertants per plate” value (Salmonella typhimurium [7]) is reported as 21. The “No. of revertants per plate” value (Salmonella typhimurium [8]) was 15, the “No. of revertants per plate” value (Salmonella typhimurium [9]) was 13 and the “No. of revertants per plate” value (Salmonella typhimurium [10]) was 201. The “No. of revertants per plate” value (Salmonella typhimurium [11]) was 14, the Activity (Salmonella typhimurium [12]) was 17 and the “No. of revertants per plate” value (Salmonella typhimurium [13]) was 14. The “No. of revertants per plate” value (Salmonella typhimurium [14]) was 155, the “No. of revertants per plate” value (Salmonella typhimurium [15]) was 12 and the “No. of revertants per plate” value (Salmonella typhimurium [16]) was 11. For the same compound, the “No. of revertants per plate” value (Salmonella typhimurium [17]) was 16, the “No. of revertants per plate” value (Salmonella typhimurium [18]) was 13 and the Activity (Salmonella typhimurium [19]) was 13. For the same compound, the Activity (Salmonella typhimurium [20]) was 14, the “No. of revertants per plate” value (Salmonella typhimurium [21]) was 14 and the “No. of revertants per plate” value (Salmonella typhimurium [22]) was 183. The “No. of revertants per plate” value (Salmonella typhimurium [23]) was 10, the “Log 1/C” value [3] was -1.998 and the “No. of revertants per plate” value (Salmonella typhimurium [24]) was 21. For the same compound, the “No. of revertants per plate” value (Salmonella typhimurium [25]) was 15, the Activity (Salmonella typhimurium [4]) was 12 and the “No. of revertants per plate” value (Salmonella typhimurium [26]) was 18. For the same compound, the “No. of revertants per plate” value (Salmonella typhimurium [27]) was 32.
In the case of `CN(Cc1cccc(Br)c1)N=O`, the “No. of revertants per plate” value (Salmonella typhimurium [1]) is reported as 11, the “No. of revertants per plate” value (Salmonella typhimurium [2]) is reported as 223 and the “Log 1/C” value [3] is reported as -1.552. The Activity (Salmonella typhimurium [4]) was 11.
In the case of `CN(Cc1ccc(C(=O)O)cc1)N=O`, the “No. of revertants per plate” value (Salmonella typhimurium [1]) is reported as 21, the “No. of revertants per plate” value (Salmonella typhimurium [2]) is reported as 15 and the Activity (Salmonella typhimurium [4]) is reported as 13.

Reference: ChEMBL document CHEMBL1123208, “Quantitative structure-activity relationship of the mutagenicity of substituted N-nitroso-N-benzylmethylamines: possible implications for carcinogenicity” (J Med Chem, 1986)
